Compound activity: PubChem, several laboratories
Hits are enriched below; roughly 3.2% of the tested compounds scored in any of these assays.
MEKK2wt PB1 HTS – modulators of MEK5 binding to wildtype MEKK2, primary screen, biochemical, multiplex bead flow cytometry, Alexa488-MEK5; Mitogen-activated protein kinase kinase kinase 2 (Homo sapiens), Q9Y2U5; Alexa488-MEK5 binding to MEKK2 WT; actives lie on both sides; binding response (% of control), % at 10 µM; 290,000 tested, 1.1% active; AID 1531, 2009; in the data active = binding response below about 67% or above about 130%
MEKK3 PB1 HTS – modulators of MEKK3-MEK5 PB1 binding, primary screen, biochemical, wildtype MEKK3, multiplex bead flow cytometry, Alexa488-MEK5; AID 1529, 2009; Mitogen-activated protein kinase kinase kinase 3 (Homo sapiens), Q99759; 290,000 tested, 1.4% active; bead-based flow cytometry, Alexa488-MEK5 binding to MEKK3; actives lie on both sides; 0 = blocked by unlabeled MEK5, 100 = vehicle; binding response (% of control), % at 10 µM;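 active = binding response more than 3 SD above or below the average of its plate-row segment, actives on both sides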;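 also: Alexa488 bead fluorescence after subtracting the streptavidin-only scavenger bead signal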
Apaf-1 inh – inhibitors of human Apaf-1 apoptosome, primary screen, biochemical, DEVD-Rh110 fluorescence, uHTS; Apoptotic protease-activating factor 1 (Homo sapiens), O14727; reconstituted apoptosome caspase-3 activity; inhibition, % at 20 µM; 330,000 tested, 0.71% active; active = inhibition of at least 40% at 20 µM;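 also: plate controls were DMSO wells for no effect and DEVD-CHO caspase inhibitor wells for full effect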
Target sequence (O14727 whole entry, looked up): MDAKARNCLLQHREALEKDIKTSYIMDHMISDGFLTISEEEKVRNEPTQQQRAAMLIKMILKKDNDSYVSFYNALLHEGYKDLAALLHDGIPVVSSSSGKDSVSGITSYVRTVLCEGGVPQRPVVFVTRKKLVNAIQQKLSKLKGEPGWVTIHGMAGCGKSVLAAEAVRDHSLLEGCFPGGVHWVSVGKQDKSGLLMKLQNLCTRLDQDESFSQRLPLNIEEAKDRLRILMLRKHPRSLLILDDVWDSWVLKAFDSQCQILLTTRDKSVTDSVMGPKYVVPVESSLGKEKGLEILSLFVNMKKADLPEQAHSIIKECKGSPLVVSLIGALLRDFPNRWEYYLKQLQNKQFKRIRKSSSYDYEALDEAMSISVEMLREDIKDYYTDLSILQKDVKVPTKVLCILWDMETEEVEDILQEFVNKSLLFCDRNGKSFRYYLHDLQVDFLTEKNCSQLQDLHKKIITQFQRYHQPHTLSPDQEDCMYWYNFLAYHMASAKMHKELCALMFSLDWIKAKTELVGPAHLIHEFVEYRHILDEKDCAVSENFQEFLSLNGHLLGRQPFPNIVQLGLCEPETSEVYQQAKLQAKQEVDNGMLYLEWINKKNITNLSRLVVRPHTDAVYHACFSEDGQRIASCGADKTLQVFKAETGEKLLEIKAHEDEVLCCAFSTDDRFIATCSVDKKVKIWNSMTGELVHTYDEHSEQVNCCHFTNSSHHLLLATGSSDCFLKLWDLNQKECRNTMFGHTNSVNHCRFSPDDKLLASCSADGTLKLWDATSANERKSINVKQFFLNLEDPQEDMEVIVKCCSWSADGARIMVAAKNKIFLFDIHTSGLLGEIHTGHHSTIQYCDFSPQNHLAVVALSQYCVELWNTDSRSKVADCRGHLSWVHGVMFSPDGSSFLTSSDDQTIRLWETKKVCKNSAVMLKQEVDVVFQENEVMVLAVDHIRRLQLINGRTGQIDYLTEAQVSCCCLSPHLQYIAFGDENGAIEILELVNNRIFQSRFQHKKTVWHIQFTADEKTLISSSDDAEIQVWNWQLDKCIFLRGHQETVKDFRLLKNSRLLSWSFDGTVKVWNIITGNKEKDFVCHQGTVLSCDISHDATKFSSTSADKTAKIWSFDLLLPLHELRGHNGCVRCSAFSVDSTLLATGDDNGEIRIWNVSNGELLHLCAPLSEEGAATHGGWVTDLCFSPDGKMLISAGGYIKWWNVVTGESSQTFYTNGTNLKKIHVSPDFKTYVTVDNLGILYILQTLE
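Assay system: Apoptosome proteins | Medium: pH 7.5 Hepes buffer with CHAPS, BSA, DTT | Also added: Cytochrome c and DEVD-Rh110 substrate | Times: 30 min plus 50 min, RT | Detection: Rhodamine 110 fluorescence at Ex 480/Em 540 nm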
MEKK2mut PB1 HTS – MEK5 binding signal on mutant MEKK2 PB1, primary screen, biochemical, multiplex bead flow cytometry, Alexa488-MEK5; Alexa488-MEK5 binding to MEKK2 mutant; percent response, % at 10 µM; 290,000 tested, 0.35% active; in the data active = percent response above about 24%, passing the limit was not always enough
DSG3 Ab inh – inhibitors of pemphigus antibody binding to DSG3, primary screen, biochemical, bead-based, flow cytometry, scFv-GFP; DSG3-coupled beads, scFv-anti-DSG3-GFP binding; hits give low values; binding (percent of control), % at 10 µM; 310,000 tested, 0.48% active; AID 588358, 2011;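 active = binding more than 3 SD below its plate's average and above zero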;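 also: hits lower antibody fragment binding to DSG3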
UBC13 polyUb – UBC13 polyubiquitin chain formation inhibitors, primary screen, biochemical, TR-FRET, uHTS; inhibition, % at 20 µM; Ubiquitin-conjugating enzyme E2 N (Homo sapiens), P61088; AID 485273, 2010; 330,000 tested, 0.47% active; in the data active = inhibition above about 45%, passing the limit was not always enough
Starred values were filed as active, the others as inactive; ? = inconclusive; · = not tested or not shown; [ ] = another dose, or the depositor's remark.

SMILES	MEKK2wt PB1 HTS	MEKK3 PB1 HTS	Apaf-1 inh	MEKK2mut PB1 HTS	DSG3 Ab inh	UBC13 polyUb
Cc1ccccc1CCN(C(=O)c1csnn1)C(C(=O)NC1CCCC1)c1ccncc1 (stereo not drawn)	99	99	6	-1	102	-4
COc1ccc(N/N=C(/C#N)S(=O)(=O)c2nsc(C)c2C#N)cc1	102	99	2	-1	·	-7
CCOC(=O)NC1(C(F)(F)F)NC(=O)N(c2ccc(F)cc2)C1=O (stereo not drawn)	100	102	-3	-1	102	7
O=C(COC(=O)c1ccc2c(c1)C(=O)N(c1cccc3ncccc13)C2=O)c1ccc(Cl)cc1	80	70*[inhibitor]	-35	-2	89	5
CCCn1c(SCC(=O)Nc2cc(Cl)ccc2OC)nc(O)cc1=O	·	·	-3	·	·	0
CCOc1ccccc1N(CC(=O)NCc1ccco1)C(=O)CCC(=O)Nc1nccs1	107	104	-2	3	108	2
CNC[C@@H]1Oc2ccc(NC(=O)Nc3cccc4ccccc34)cc2C(=O)N([C@@H](C)CO)C[C@@H]1C	·	·	57*	·	·	48*
O=C(O)CCn1cc(/C=C2\NC(=S)N(c3ccccc3)C2=O)c(-c2ccc(Br)cc2)n1	97	99	9	-2	95	-10
O=C(N/N=C/c1ccncc1)c1sc2ccccc2c1Cl	100	99	10	2	-1.9*	2
Cc1csc(NC(=O)CSc2nc(C(C)C)nc3ccccc23)n1	94	96	2	-2	·	7
COc1cc(C)ccc1OCCCOc1cc(C)ccc1Cl	105	106	5	2	?	13
COc1ccc(N=C2S/C(=C\c3cc(C)n(C)c3C)C(=O)N2C)cc1	94	98	13	-3	·	-2
CC(C)c1ccc(-c2nc3ccccc3s2)cc1	-3.0*	104	-7	4	95	-8
COc1ccc(CNC(=O)CCC(=O)n2ncc3cc(C)ccc32)cc1	90	96	9	0	76*	2
CC(C)CN(CC(C)C)c1nn[nH]n1	·	·	·	·	86*	·
Cc1ccc(-n2nc(-c3ccco3)cc2C(=O)O)c(C)c1	95	96	·	-7	60*	·
Nc1ccc(-c2nc3ccc(N)cc3[nH]2)cc1	73	69	8	-17	90	-7
CCN(CC(=O)N1CCCC1)S(=O)(=O)c1cc(C)ccc1OC	102	99	-2	1	124	-6
Cc1cc(C)n(-c2nc3ccccc3nc2N2CCN(S(=O)(=O)c3ccc4ccccc4c3)CC2)n1	82	85	17	-9	89*	?
COC(=O)c1c(NC(=O)c2ccccc2F)sc(C(=O)N2CCOCC2)c1C	97	99	8	-3	103	9
CC1CC2=C(NC(=S)NC2c2ccccc2F)/C(=C/c2ccccc2F)C1 (stereo not drawn)	95	100	23	-3	17*	-5
CCc1ccc(Cn2ncc3c(C(=O)O)cc(C)nc32)cc1	·	·	·	·	95	·
OC(c1cc(-c2ccc(Cl)cc2)nc2ccccc12)C1CCCCN1 (stereo not drawn)	155*	115	·	59*	107	·
O=C(CC1C(=O)NCCN1C(=O)Nc1ccccc1)Nc1cc(Cl)cc(Cl)c1 (stereo not drawn)	98	101	17	-2	105	2
CCOC(=O)N=Nc1c2ccccc2c2nc3no[nH]c3nc12	100	102	88*	0	·	-177
SMILES	MEKK2wt PB1 HTS	MEKK3 PB1 HTS	Apaf-1 inh	MEKK2mut PB1 HTS	DSG3 Ab inh	UBC13 polyUb
CCN(C(=S)NCCOC)c1cccc2ccccc12	101	102	-12	2	114	-2
Cc1ccc(C(=O)CSc2nnc(C3CC3)n2C2CC2)s1	·	·	-3	·	109	-3
Cc1ccc(C(=O)NC(=S)NCC(=O)c2ccccc2)cc1	115	108	1	10	-20*	7
Cc1cc(C)c(C)c(S(=O)(=O)N2CCN(CC(=O)Nc3ccc([N+](=O)[O-])cc3)CC2)c1C	104	94	17	0	60*	-1
Nc1nn2c(-c3ccccc3)cc(=O)[nH]c2c1N=Nc1ccc(O)cc1	91	94	41*	-7	99	-100
c1ccc([C@H]2CNCCN2CCc2cccc3ccccc23)cc1	·	·	55*	·	109	44
N#Cc1ccc(-c2ccc(F)cc2)nc1Oc1ccc(F)cc1	99	106	-14	0	82*	6
COc1ccc(NC(=O)CSc2nc3c([nH]c4ccccc43)c(=O)n2C)c(OC)c1	99	94	0	-1	49*	-11
Cn1cccc1/C=N\NC(=O)C1COc2ccc(C(C)(C)C)cc2O1 (stereo not drawn)	96	101	8	-4	24*	-11
C/C(=N\NC(=O)c1cccc(F)c1)c1ccc(NC(=O)Cc2ccccc2)cc1	103	103	-5	3	107	-6
O=[N+]([O-])c1cccc(S(=O)(=O)NCC2CC3CCC2C3)c1 (stereo not drawn)	98	95	12	-6	91	1
CCc1ccc(NC(=O)c2cccc(C(=O)Nc3ccc(CC)cc3)n2)cc1	-9.0*[inhibitor]	0.0*[inhibitor]	21	-28	108	-10
CC(N=Cc1c(O)c2ccccc2oc1=O)C(=O)O (stereo not drawn)	97	95	-15	-6	51*	13
Cc1c(C=O)c(Cl)n(C)c(=O)c1C#N	89	82	97*	-5	102	-22
COc1ccc2oc(C(=O)NCCN3CCOCC3)c(C)c2c1OC	110	107	3	8	·	4
CCOC(=O)Nc1ccc(OC(=O)Oc2ccc(NC(=O)OCC)cc2)cc1	·	·	·	·	78*	·
Cc1cc(C)cc(NC(=O)CCc2c(C)nn(-c3ccc(N4CCOCC4)nn3)c2C)c1	101	103	-4	3	109	0
CCN(CC(=O)NCc1cccs1)C(=O)C(c1ccccc1)c1ccccc1	97	101	0	-4	99	0
O=C(Nc1ccc(Cl)cc1F)C1CC(=O)N(Cc2ccco2)C1 (stereo not drawn)	·	·	10	·	105	-3
COc1ccccc1C1CC(c2ccco2)=NN1S(C)(=O)=O (stereo not drawn)	29*	97	-9	17	131	7
O=C(c1ccc([N+](=O)[O-])s1)N1CCN(c2ccc(C(F)(F)F)cn2)CC1	98	101	17	-6	97	-7
CCN(CC)c1ccc(C(=C2C=CC(=[N+](CC)CC)C=C2)c2ccc(S(=O)(=O)O)cc2S(=O)(=O)[O-])cc1	·	·	·	·	101	·
CCC(CO)Oc1cc(NC(=O)c2ccc(OC)cc2)c2ncn(C(C)C)c2c1 (stereo not drawn)	·	·	35	·	102	-3
